The source made the active and inactive calls. The rule behind the calls is not given here.
Assays:
Punta Toro virus [1] = test: Antiviral activity against 500 PFU Punta Toro virus Adames infected C57BL/6 mouse assessed as mean day of death at 200 mg/kg, po twice daily for 5 days administered 4 hrs before viral challenge; format: functional
Outline: (§1)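 Groups of 15 mice (25–30 placebo) were inoculated subcutaneously with PTV. Drug in 0.4% carboxymethylcellulose was given by oral gavage twice daily.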

Punta Toro virus [2] = test: Antiviral activity against 500 PFU Punta Toro virus Adames infected C57BL/6 mouse assessed as animals with detectable virus level in liver at 50 mg/kg, po twice daily administered 4 hrs before viral challenge measured on day 4 of viral infection; format: functional
Outline: (§2)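 T-705 was suspended in 0.4% carboxymethylcellulose and given by oral gavage twice daily. Mice were infected subcutaneously with PTV. Five mice per group (10 placebo) were sacrificed on day 3 or 4. Liver homogenate or serum was serially diluted onto triplicate LLC-MK2 monolayers, and CPE was read at 6–8 days. The detection limit was 2.8 log10 CCID50 per 0.1 g liver or 0.1 ml serum.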

Punta Toro virus [3] = test: Antiviral activity against 500 PFU Punta Toro virus Adames infected C57BL/6 mouse assessed as survival at 75 mg/kg, po twice daily for 5 days administered 4 hrs before viral challenge; format: functional, organism-based; parameters: dose 75 mg/kg
Outline: (§3)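 PTV was inoculated subcutaneously into mice in groups of 15 (25–30 placebo). Dosing was by oral gavage twice daily for 5–7 days, with T-705 suspended in 0.4% CMC and ribavirin in saline. Remaining animals were observed 21–28 days for survival and day of death. Test doses had first been checked for tolerance in uninfected animals.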

Punta Toro virus [4] = test: Antiviral activity against 500 PFU Punta Toro virus Adames infected C57BL/6 mouse assessed as mean viral titer per 0.1 mL of serum at 100 mg/kg, po twice daily administered 4 hrs before viral challenge measured on day 4 of viral infection; format: functional
Outline: (§4)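 Mice were infected subcutaneously with PTV and dosed by oral gavage twice daily; 5 per group (10 placebo) were killed on day 3 or 4. Liver homogenate or serum was serially diluted onto triplicate LLC-MK2 monolayers, and CPE was read 6–8 days later. 50% endpoints gave log10 CCID50 per 0.1 g liver or 0.1 ml serum. Detection range was 2.8–9.5; undetectable samples were assigned <2.8.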

Punta Toro virus [5] = test: Antiviral activity against 500 PFU Punta Toro virus Adames infected C57BL/6 mouse assessed as mean day of death at 10 mg/kg, po twice daily for 5 days administered 4 hrs before viral challenge; format: functional; outline: as §1
Punta Toro virus [6] = test: Antiviral activity against Punta Toro virus Adames infected Syrian golden hamster assessed as survival at 15 mg/kg, po twice daily for 6 days administered 4 hrs before viral challenge; format: functional
Punta Toro virus [7] = test: Antiviral activity against Punta Toro virus Adames infected Syrian golden hamster assessed as mean viral titer per 0.1 mL of serum at 15 mg/kg, po twice daily administered 4 hrs before viral challenge measured on day 4 of viral infection; format: functional
Pichinde virus [8] = test: Antiviral activity against Pichinde virus An 4763 infected Syrian golden hamster assessed as survival at 60 mg/kg, po twice daily for 7 days administered 4 hrs before viral-challenge; format: functional
Punta Toro virus [9] = test: Antiviral activity against 500 PFU Punta Toro virus Adames infected C57BL/6 mouse assessed as survival at 50 mg/kg, po twice daily for 5 days administered 4 hrs before viral challenge; format: functional, organism-based; parameters: dose 50 mg/kg; outline: as §3
Punta Toro virus [10] = test: Antiviral activity against Punta Toro virus Adames infected Syrian golden hamster assessed as mean viral titer per 0.1 g of liver at 60 mg/kg, po twice daily administered 4 hrs before viral challenge measured on day 4 of viral infection; format: functional
Punta Toro virus [11] = test: Antiviral activity against 500 PFU Punta Toro virus Adames infected C57BL/6 mouse assessed as mean viral titer per 0.1 mL of serum at 10 mg/kg, po twice daily administered 4 hrs before viral challenge measured on day 3 of viral infection; format: functional; outline: as §4
Punta Toro virus [12] = test: Antiviral activity against 500 PFU Punta Toro virus Adames infected C57BL/6 mouse assessed as animals with detectable virus level in serum at 5 mg/kg, po twice daily administered 4 hrs before viral challenge measured on day 3 of viral infection; format: functional; outline: as §2
Punta Toro virus [13] = test: Antiviral activity against 500 PFU Punta Toro virus Adames infected C57BL/6 mouse assessed as animals with detectable virus level in serum at 10 mg/kg, po twice daily administered 24 hrs post viral challenge measured on day 3 of viral infection; format: functional; outline: as §2
Pichinde virus [14] = test: Antiviral activity against Pichinde virus An 4763 infected Syrian golden hamster assessed as mean day of death at 30 mg/kg, po twice daily for 7 days administered 4 hrs before viral-challenge; format: functional
Punta Toro virus [15] = test: Antiviral activity against Punta Toro virus Adames infected Syrian golden hamster assessed as animals with detectable virus level in liver at 15 mg/kg, po twice daily administered 4 hrs before viral challenge measured on day 4 of viral infection; format: functional
Punta Toro virus [16] = test: Antiviral activity against 500 PFU Punta Toro virus Adames infected C57BL/6 mouse assessed as mean viral titer per 0.1 g of liver at 5 mg/kg, po twice daily administered 4 hrs before viral challenge measured on day 3 of viral infection; format: functional; outline: as §4
Punta Toro virus [17] = test: Antiviral activity against 500 PFU Punta Toro virus Adames infected C57BL/6 mouse assessed as mean day of death at 75 mg/kg, po twice daily for 5 days administered 4 hrs before viral challenge; format: functional; outline: as §1
Punta Toro virus [18] = test: Antiviral activity against 500 PFU Punta Toro virus Adames infected C57BL/6 mouse assessed as mean viral titer per 0.1 g of liver at 30 mg/kg, po twice daily administered 4 hrs before viral challenge measured on day 3 of viral infection; format: functional; outline: as §4
Rift Valley fever virus = test: Antiviral activity against Rift Valley fever virus MP-12 assessed as reduction of 1 log10 unit viral titer yields after 3 to 5 days; format: functional
Punta Toro virus [19] = test: Antiviral activity against 500 PFU Punta Toro virus Adames infected C57BL/6 mouse assessed as mean viral titer per 0.1 g of liver at 10 mg/kg, po twice daily administered 4 hrs before viral challenge measured on day 3 of viral infection; format: functional; outline: as §4
Punta Toro virus [20] = test: Antiviral activity against 500 PFU Punta Toro virus Adames infected C57BL/6 mouse assessed as inhibition of liver damage at 75 mg/kg/day, po twice daily administered 4 hrs before viral challenge measured on day 3 of viral infection; format: functional, organism-based
Outline: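 Mice were infected with PTV subcutaneously and dosed by oral gavage twice daily (0.4% CMC vehicle). Five animals per group (10 placebo) were sacrificed on day 3 or 4. Livers were scored 0–4 for hepatic icterus, where 0 is normal and 4 is maximal yellow coloration.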

Enterovirus = test: Antiviral activity against Rhinovirus; format: functional, organism-based
Punta Toro virus [21] = test: Antiviral activity against Punta Toro virus Adames assessed as reduction of 1 log10 unit viral titer yields after 3 to 5 days; format: functional
Punta Toro virus [22] = test: Antiviral activity against 500 PFU Punta Toro virus Adames infected C57BL/6 mouse assessed as mean viral titer per 0.1 g of liver at 75 mg/kg, po administered 4 hrs before viral challenge measured on day 4 of viral infection; format: functional; outline: as §4
Punta Toro virus [23] = test: Antiviral activity against Punta Toro virus Adames infected Syrian golden hamster assessed as mean serum ALT levels at 15 mg/kg, po twice daily administered 4 hrs before viral challenge measured on day 4 of viral infection; format: functional
Pichinde virus [24] = test: Antiviral activity against Pichinde virus An 4763 infected Syrian golden hamster assessed as inhibition of liver damage at 50 mg/kg, po twice daily for 7 days administered 72 hrs post viral-challenge measured on day 7 of viral infection; format: functional, organism-based; parameters: dose 50 mg/kg
Punta Toro virus [25] = test: Antiviral activity against 500 PFU Punta Toro virus Adames infected C57BL/6 mouse assessed as animals with detectable virus level in serum at 75 mg/kg, po twice daily administered 4 hrs before viral challenge measured on day 4 of viral infection; format: functional; outline: as §2

NC(=O)c1nc(F)cnc1O [FAVIPIRAVIR]
Activity (Punta Toro virus [1]): 8 days
Activity (Punta Toro virus [2]): 0%
Activity (Punta Toro virus [3]): Active
log10CCID50 (Punta Toro virus [4]): <2.8
Activity (Punta Toro virus [5]): 5 days
survival at 15 mg/kg (Punta Toro virus [6]): 50%
log10CCID50 (Punta Toro virus [7]): <4.1
Activity (Pichinde virus [8]): 90%
Activity (Punta Toro virus [9]): Active
log10CCID50 (Punta Toro virus [10]): <3.4
log10CCID50 (Punta Toro virus [11]): 6.2
Activity (Punta Toro virus [12]): 100%
Activity (Punta Toro virus [13]): 100%
Activity (Pichinde virus [14]): 12.5 days
Activity (Punta Toro virus [15]): 100%
log10CCID50 (Punta Toro virus [16]): <2.8
Activity (Punta Toro virus [17]): >21 days
log10CCID50 (Punta Toro virus [18]): <2.8
EC90 (Rift Valley fever virus): 6 µM
log10CCID50 (Punta Toro virus [19]): <2.8
Activity (Punta Toro virus [20]): Active
EC50 (Enterovirus): 146 µM
EC90 (Punta Toro virus [21]): 20 µM
log10CCID50 (Punta Toro virus [22]): <2.8
Activity (Punta Toro virus [23]): 204 IU/L

NC(=O)c1ncn([C@@H]2O[C@H](CO)[C@@H](O)[C@H]2O)n1 [RIBAVIRIN]
Activity (Pichinde virus [24]): Active
Activity (Punta Toro virus [25]): 20%

— ChEMBL document CHEMBL1154414, “In vitro and in vivo activities of T-705 against arenavirus and bunyavirus infections” (Antimicrob Agents Chemother, 2007)
